According to paper PMC3969268 (Journal of medicinal chemistry, 2012):

What was measured:
[1] = molecular target: EcFtsZ-bound BoGTPγS (GTP binding pocket) (Escherichia coli, UniProt P0A9A6); assay: BoGTPγS fluorescence anisotropy competition assay, EcFtsZ; parameters: species or system E. coli; conditions: 1 μM BoGTPγS, 5 μM FtsZ, competitor 0 to 40 μM
Summary of the method: (§1)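 Competition anisotropy assay: 1 μM BODIPY-GTPγS with 0 or 5 μM FtsZ, plus test compound or unlabeled GTP (0–40 μM), in 50 mM Tris·HCl pH 7.4, 50 mM KCl, 2 mM magnesium acetate. After 5 min at 25 °C, probe anisotropy was read (ex 488/em 510 nm, 4 nm bandwidths), compared with FtsZ-free probe. Triplicates averaged.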

[2] = molecular target: EfFtsZ-bound BoGTPγS (GTP binding pocket) (Enterococcus faecalis, UniProt O08439); assay: BoGTPγS fluorescence anisotropy competition assay, EfFtsZ; parameters: species or system E. faecalis; conditions: 1 μM BoGTPγS, 5 μM FtsZ, competitor 0 to 40 μM
[3] = molecular target: SaFtsZ-bound BoGTPγS (GTP binding pocket) (Staphylococcus aureus, UniProt P0A031); assay: BoGTPγS fluorescence anisotropy competition assay, SaFtsZ; conditions: 1 μM BoGTPγS, 5 μM FtsZ, competitor 0 to 40 μM
Summary of the method: as §1

[4] = molecular target: MAP-rich porcine β-tubulin (70% β-tubulin, 30% MAPs) (Sus scrofa, UniProt P02554); assay: Tubulin polymerization light-scattering; assay type: biochemical; conditions: 2 mg/mL porcine β-tubulin, 1 mM GTP, 37 °C
[5] = molecular target: EcFtsZ (Escherichia coli, UniProt P0A9A6); assay: FtsZ polymerization light-scattering; assay type: biochemical, E. coli; conditions: 40 μg/mL compound or comparator drug
[6] = molecular target: T1, SaFtsZ (Staphylococcus aureus, UniProt P0A031); assay: FtsZ polymerization light-scattering; assay type: biochemical, S. aureus; conditions: SaFtsZ; 40 μg/mL compound or comparator drug
T1 sequence (P0A031 1-390): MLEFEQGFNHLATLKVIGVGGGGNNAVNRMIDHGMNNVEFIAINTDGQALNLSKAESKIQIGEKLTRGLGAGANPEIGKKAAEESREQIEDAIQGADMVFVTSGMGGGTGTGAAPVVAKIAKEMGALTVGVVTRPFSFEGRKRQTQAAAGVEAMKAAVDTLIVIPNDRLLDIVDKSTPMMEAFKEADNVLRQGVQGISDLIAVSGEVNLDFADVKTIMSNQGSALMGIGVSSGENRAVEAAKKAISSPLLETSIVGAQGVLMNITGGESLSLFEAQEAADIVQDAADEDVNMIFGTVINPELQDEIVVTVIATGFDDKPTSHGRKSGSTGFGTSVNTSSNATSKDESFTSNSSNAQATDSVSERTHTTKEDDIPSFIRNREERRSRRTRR

[7] = tested on: S. aureus; conditions: known from literature; cited from earlier work
[8] = tested on: S. aureus; assay: Emergence of resistance, large inoculum approach; assay type: cell-based; conditions: ~3 × 10^9 CFU/mL S. aureus on TSA plates with agent at 4- to 32-fold MIC; 24 h

Sequence of MAP-rich porcine β-tubulin (70% β-tubulin, 30% MAPs) (P02554 whole entry): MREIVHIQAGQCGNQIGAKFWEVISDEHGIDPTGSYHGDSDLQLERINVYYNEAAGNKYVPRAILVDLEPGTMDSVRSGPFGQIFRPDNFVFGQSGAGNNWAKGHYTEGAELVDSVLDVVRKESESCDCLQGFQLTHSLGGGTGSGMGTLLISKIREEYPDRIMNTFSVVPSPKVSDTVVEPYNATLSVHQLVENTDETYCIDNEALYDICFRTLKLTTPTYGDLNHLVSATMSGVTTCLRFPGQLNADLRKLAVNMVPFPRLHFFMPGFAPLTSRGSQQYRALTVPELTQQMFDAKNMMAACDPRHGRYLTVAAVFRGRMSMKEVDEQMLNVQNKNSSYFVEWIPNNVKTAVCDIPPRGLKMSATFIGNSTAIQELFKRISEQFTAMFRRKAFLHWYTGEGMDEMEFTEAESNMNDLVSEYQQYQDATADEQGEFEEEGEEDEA
Sequence of MAP-rich porcine β-tubulin (70% β-tubulin, 30% MAPs) (P02550 whole entry partner): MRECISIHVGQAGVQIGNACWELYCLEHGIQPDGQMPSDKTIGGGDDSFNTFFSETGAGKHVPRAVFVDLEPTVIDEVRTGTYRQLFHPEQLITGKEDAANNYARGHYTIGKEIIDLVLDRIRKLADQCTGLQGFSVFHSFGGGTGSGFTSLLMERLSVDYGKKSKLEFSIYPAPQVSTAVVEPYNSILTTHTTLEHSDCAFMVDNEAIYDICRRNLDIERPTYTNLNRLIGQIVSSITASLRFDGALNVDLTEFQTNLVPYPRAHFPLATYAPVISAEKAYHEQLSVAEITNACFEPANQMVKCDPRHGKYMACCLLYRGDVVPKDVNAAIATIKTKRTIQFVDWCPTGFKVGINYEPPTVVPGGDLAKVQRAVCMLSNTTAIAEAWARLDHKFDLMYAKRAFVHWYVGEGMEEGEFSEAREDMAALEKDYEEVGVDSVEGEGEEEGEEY
Sequence of EfFtsZ-bound BoGTPγS (GTP binding pocket) (O08439 whole entry): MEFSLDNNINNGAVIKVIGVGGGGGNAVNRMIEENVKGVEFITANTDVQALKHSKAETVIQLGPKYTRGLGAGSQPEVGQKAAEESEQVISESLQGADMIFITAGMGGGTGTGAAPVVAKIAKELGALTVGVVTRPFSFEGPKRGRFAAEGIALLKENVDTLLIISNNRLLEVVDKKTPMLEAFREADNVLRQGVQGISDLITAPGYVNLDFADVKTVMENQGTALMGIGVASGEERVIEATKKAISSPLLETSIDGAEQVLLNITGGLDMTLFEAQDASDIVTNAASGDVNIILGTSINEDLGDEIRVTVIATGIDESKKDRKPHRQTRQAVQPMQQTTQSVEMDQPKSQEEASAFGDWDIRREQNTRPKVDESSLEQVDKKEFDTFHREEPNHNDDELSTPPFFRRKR
Sequence of EcFtsZ-bound BoGTPγS (GTP binding pocket) (P0A9A6 whole entry): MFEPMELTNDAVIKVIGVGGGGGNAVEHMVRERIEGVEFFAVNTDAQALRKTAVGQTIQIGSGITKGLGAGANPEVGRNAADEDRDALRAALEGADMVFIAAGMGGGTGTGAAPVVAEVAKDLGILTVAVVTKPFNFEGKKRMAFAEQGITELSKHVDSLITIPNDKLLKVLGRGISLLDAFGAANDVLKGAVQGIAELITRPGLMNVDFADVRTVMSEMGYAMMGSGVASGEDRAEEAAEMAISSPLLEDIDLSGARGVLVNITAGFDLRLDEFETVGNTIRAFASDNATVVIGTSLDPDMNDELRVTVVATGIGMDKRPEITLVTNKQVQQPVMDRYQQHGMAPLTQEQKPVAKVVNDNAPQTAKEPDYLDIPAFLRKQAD
Sequence of EcFtsZ (P0A9A6 whole entry): as above

Structure (SMILES): Nc1nc2c(ncn2[C@@H]2O[C@H](COP(=O)(O)OP(=O)(O)OP(=O)(O)O)[C@@H](O)[C@H]2O)c(=O)[nH]1 [GTP, reference compound]
- effect on anisotropy of FtsZ-bound BoGTPγS [1]: marked, concentration-dependent decrease
- effect on anisotropy of FtsZ-bound BoGTPγS [2]: marked, concentration-dependent decrease
- effect on anisotropy of FtsZ-bound BoGTPγS [3]: marked, concentration-dependent decrease

Structure (SMILES): CC(=O)O[C@H]1C(=O)[C@@]2(C)[C@H]([C@H](OC(=O)c3ccccc3)[C@]3(O)C[C@H](OC(=O)[C@H](O)[C@@H](NC(=O)c4ccccc4)c4ccccc4)C(C)=C1C3(C)C)[C@]1(OC(C)=O)CO[C@@H]1C[C@@H]2O [paclitaxel]
- impact on tubulin polymerization (A340) ([4]; 25 μg/mL): expected stimulatory impact

Structure (SMILES): COC(=O)Nc1nc2cc(C(=O)c3cccs3)ccc2[nH]1 [nocodazole]
- impact on tubulin polymerization (A340) ([4]; 10 μg/mL): expected inhibitory impact

Structure (SMILES): CC1(C)S[C@@H]2[C@H](NC(=O)[C@H](N)c3ccccc3)C(=O)N2[C@H]1C(=O)[O-].[Na+] [ampicillin, reference compound]
- extent of stimulation of FtsZ polymerization (A340) [5]: negligible impact

Structure (SMILES): CCC[C@@H]1C[C@@H](C(=O)N[C@@H]([C@H]2O[C@H](SC)[C@H](O)[C@@H](O)[C@H]2O)[C@H](C)Cl)N(C)C1.Cl [clindamycin, reference compound]
- extent of stimulation of FtsZ polymerization (A340) [6]: negligible impact

Structure (SMILES): CO[C@H]1/C=C/O[C@@]2(C)Oc3c(C)c(O)c4c(O)c(c(/C=N/N5CCN(C)CC5)c(O)c4c3C2=O)NC(=O)/C(C)=C\C=C\[C@H](C)[C@H](O)[C@@H](C)[C@@H](O)[C@@H](C)[C@H](OC(C)=O)[C@@H]1C [rifampicin, reference compound]
- rate of induced spontaneous mutants in S. aureus [7]: 10^−6 to 10^−8
- agent-containing plates on which colonies were observed [8]: 100%
